By apparent Kd is commonly meant the concentration giving half-maximal binding under the conditions of the assay.

The test system of the series is MS2 coat protein. In words: apparent Kd, MS2 coat protein; higher = weaker binding; RNA-MaP array; FMN 200 µM where present. The essentials:
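Stalled E. coli RNA polymerase transcribed the designs on Illumina sequencing-chip clusters. SNAP-549-labelled MS2 coat protein was titrated from 0.7 or 1.5 nM, doubling to 3 µM, without and then with constant ligand, in 100 mM Tris-HCl pH 7.5, 80 mM KCl, 4 mM MgCl2, BSA, DTT, yeast tRNA and Tween-20. Per-cluster binding curves were fitted to green signal normalised to red-channel RNA signal and control-cluster median Fmax. The apparent Kd is the median of the filtered fits.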

[1] abbreviates: designed as: ON switch for flavin mononucleotide, no ligand.
Where [2] appears, read: ligand present: flavin mononucleotide, designed as: ON switch for flavin mononucleotide.
The mark [3] stands for this setting: designed as: OFF switch for flavin mononucleotide, no ligand.
The mark [4] stands for this setting: ligand present: flavin mononucleotide, designed as: OFF switch for flavin mononucleotide.

Turning to “AAAACAUGAGGAUCACCCAUGUAAAGAUCGGUUAAUAGAGGUGAGGAUAUACGAACUUAAAGGUAGUAGAAGGCACUGGGUACA”, the “apparent Kd” value is 47.1 nM under setting [1] and 35.5 nM under setting [2].

As to “AUAUGAAAGAUAGGAUAUACUGAGGUUGAAUGGGUAGAAGGAUCGAUAGUGAAGAAUACAUGAGGAUCACCCAUGUUGUGGAUU”, the “apparent Kd” value by setting is: under setting [1], 556 nM; under setting [2], 209 nM.

Turning to “UAUAUUAUUAUAGGAUAUGGAUAUGAUGCAUAUCCAGAAGGGUGAUUAUAAUAUUUUCUGUACAUGAGGAUCACCCAUGUUUAG”, the “apparent Kd” value under setting [1] stood at 134 nM and the “apparent Kd” value under setting [2] turned out to be 32.5 nM.

For “UGUACGGACAUGAGGAUCACCCAUGUAACCAAGCAGUUGGUACAGGAUAUCGCUUAGUGACUGAGCGAGAAGGGUGGUUCUGCA”, the “apparent Kd” value under setting [1] stood at 45.2 nM and the “apparent Kd” value under setting [2] worked out at 62.6 nM.

For “GGUCCAACAUGAGGAUAUAGCACCUUAUUGGUGCUAGAAGGCGUGUCGGUAGACAUGAGGAUCACCCAUGUAUUACAUUGGACC”, the “apparent Kd” value was determined as 93.2 nM under setting [1] and 22.4 nM under setting [2].

For “AUGUCUCUAGGAUAUUAGCGGAUCUACAUGAGGAUCACCCAUGUCGUGUCGCAGAUGUGCUGAGAAGGAGAGCACA”, the “apparent Kd” value by setting is: under setting [3], 15.2 nM; under setting [4], 19 nM.

“CUGGUUGUCGAGGAUAUGUCCCGGCUCGCUGACGCAGAAGGCGACACAUGAGGAUCACCCAUGUCGGUUCGCGU”: the “apparent Kd” value reads like this: under setting [3], 20.1 nM; under setting [4], 21.8 nM.

Turning to “UCCGCCAAAGGAUAUACUGGGCGUUAAAAUCCUCUUAAAAGACAUGAGGAUCACCCAUGUAGAAGGUUGAGGAA”, the “apparent Kd” value is 209 nM under setting [3] and 575 nM under setting [4].

Consider “AAUACGUCAGGAUAUCUGAUGUCUAACUUCGGUUAGACAUCAGAGAAGGGACAUGAGGAUCACCCAUGUAUAAA”, for which the “apparent Kd” value is, setting by setting: under setting [3], 51.1 nM; under setting [4], 44.9 nM.

On to “UUUUAACAUGAGGAUCACCCAUGUGAGGAUAUCGAAAUUUAUAUUAAUAUUUAUAUAACGAGAAGGCACAUUUU”, for which the “apparent Kd” value reads like this: under setting [3], 68.4 nM; under setting [4], 90.1 nM.

Consider “AGAGACCUCACAGGAUAUGCUGGACUUUGUCCAGCAGAAGGGUGAAAACAUGAGGAUCACCCAUGUAUGGUCUCCAAAUUUAAA”, for which the “apparent Kd” value is, setting by setting: under setting [1], 186 nM; under setting [2], 12.1 nM.

Regarding “GAGUAGUCAAAAGGAUAUUGAUUAUUGUAGGAUCAAGAAGGUUUUAACAUGAGGAUCACCCAUGUAGGACUAUUCCUGUGUAUC”, the “apparent Kd” value turned out to be 16.6 nM under setting [1] and 12.2 nM under setting [2].

For “ACUAGAUGAGGAUAUGCAUAUUUUCGUGUUCUUCUAGGUUAACAUGAGGAUCACCCAUGUAGAAGGCGUCUAUG”, the “apparent Kd” value by setting is: under setting [3], 21.1 nM; under setting [4], 47.6 nM.

In the case of “GUGGUAUUCGUAGGAUAUCCGUCGCCACCGUGUGGAGAAGGACGAACAUGAGGAUCACCCAUGUAUCAUGGUGUGGGCGUUGUC”, the “apparent Kd” value under setting [3] came out at 149 nM and the “apparent Kd” value under setting [4] came to 148 nM.

Turning to “UAAUAUUUAUGAUAUUAUGACAGUAGAAGGCUAUACAUGUUGAUACAUGAGGAUCACCCAUGUAUAGAGGAUAUAUACAUAUAU”, the “apparent Kd” value runs as follows: under setting [3], 681 nM; under setting [4], 315 nM.

“CAUUAAUUAAUUAGUUUAUAAAUACAGGAUAUGUUACAUGAGGAUCACCCAUGUUUACAUGGGAUACAGAAGGGUAAAUCAAUA”: the “apparent Kd” value by setting is: under setting [3], 192 nM; under setting [4], 145 nM.

Consider “ACAUGGAAUACAGGAUAUGUAAGUUUUAAGUGGAUUGGUUAUUACUUUACAACAGAAGGGUAAUACAUGAGGAUCACCCAUGUA”, for which the “apparent Kd” value under setting [1] came out at 30.1 nM and the “apparent Kd” value under setting [2] was 25.3 nM.

Consider “UGCACCAACGAGAAGGCACAGAUCCAGCUCUUGACAUGAGGAUCACCCAUGUGAGGAUAUCGUAGGUGCGAAUUGGGACAAUCU”, for which the “apparent Kd” value under setting [3] turned out to be 11 nM and the “apparent Kd” value under setting [4] is 98.2 nM.

Consider “CUAUUGGUAACAGGAUAUAUGAGUCCUACAUGAGGAUCACCCAUGUAGGUGAUCAAACGUGAUUAGUAGAAGGGUUACCAAUAG”, for which the “apparent Kd” value stood at 15.6 nM under setting [1] and 7.77 nM under setting [2].

Regarding “AAUAUGUGAGGAUAUCAGGUGUGCUAGCGUACUGGUACAUCUGAGAAGGCACAUGAGGAUCACCCAUGUAUCUU”, the “apparent Kd” value under setting [3] is 24.4 nM and the “apparent Kd” value under setting [4] is 87.4 nM.

The values are drawn from the EternaBench riboswitch data.
